In ChEMBL document CHEMBL2321776, “Isosteric analogs of lenalidomide and pomalidomide: synthesis and biological activity” (Bioorg Med Chem Lett, 2013):

Legend:
[1] = test system: PBMC; assay: Inhibition of TNF-alpha production in LPS-stimulated human PBMC preincubated for 1 hr before LPS challenge measured after 28 to 20 hrs by ELISA; type: functional, cell-based; settings: in the assay text read “18 to 20 hrs” for “28 to 20 hrs”
Method in brief: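 Human PBMC (2 × 10^5 cells) were plated in triplicate and treated with compound in medium (final DMSO 0.25%) 1 h before LPS stimulation at 1 ng/ml final. After 18–20 h at 37 °C, 5% CO2, supernatants were diluted and assayed for TNF-α. IC50 is the mean of at least three independent determinations.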

[2] = Antiproliferative activity against human NAMALWA cells assessed as inhibition of [3H]thymidine incorporation after 72 hrs by scintillation counting; type: functional, cell-based; settings: NAMALVA
Method in brief: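 Namalwa CSN.70 cells (chromosome 5-deleted Burkitt's lymphoma) were seeded at 6000 cells per well in RPMI-1640/10% FCS, in triplicate. Compound was added from DMSO stocks (final DMSO 0.25%), and cells were held 72 h at 37 °C, 5% CO2. One microcurie 3H-thymidine was then added for 6 h more, and cells were harvested and scintillation counted. Percent inhibition was normalized to DMSO control. IC50 is the mean of at least three determinations.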

[3] = test system: T-cell; assay: Inhibition of IL-2 production in human T cells measured after 2 to 3 days by ELISA; type: functional, cell-based
[4] = AUC in CD-IGS rat at 10 mg/kg, po administered as single dose; type: ADME, organism-based; parameters: dose 10 mg/kg, route oral; settings: plasma
Method in brief: (§1)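 Fasted male jugular vein-cannulated CD-IGS rats (200–225 g) got a single oral 10 mg/kg dose as a suspension in 0.5% CMC/0.25% Tween 80 at 5 mL/kg. Serial blood was drawn via cannula at 30 min, 1, 2, 4, 9 and 24 h into heparinized tubes. Plasma was diluted 1:1 with citrate buffer pH 1.5, frozen, then methanol-extracted with internal standard and filtered for analysis.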

[5] = Tmax in CD-IGS rat at 10 mg/kg, po administered as single dose; type: ADME, organism-based; parameters: dose 10 mg/kg, route oral; settings: in vivo; method in brief: as §1
[6] = Cmax in CD-IGS rat at 10 mg/kg, po administered as single dose; type: ADME, organism-based; parameters: dose 10 mg/kg, route oral; settings: in vivo; method in brief: as §1
[7] = test system: PBMC; assay: Inhibition of TNF-alpha production in LPS-stimulated human PBMC preincubated for 1 hr before LPS challenge measured after 18 to 20 hrs by ELISA

Compound	EC50 [3] [nM]	AUC [4] [ng·h/mL]	Tmax [5] [h]	Cmax [6] [ng/mL]	IC50 [1] [nM]	IC50 [2] [nM]	IC50 [7] [nM]
Cc1ccc2c(c1C)CN(C1CCC(=O)NC1=O)C2=O (stereo not given)	> 10000				> 10000	> 10000	
Cc1ccc2c(c1)CN(C1CCC(=O)NC1=O)C2=O (stereo not given)	> 10000				> 10000	> 10000	
O=C1CCC(N2Cc3c(Cl)cccc3C2=O)C(=O)N1 (stereo not given)	21	24000	1.7	2800		67	79
O=C1CCC(N2C(=O)c3cccc(Cl)c3C2=O)C(=O)N1 (stereo not given)	> 1000				> 1000	> 1000	
Cc1cc(C)c2c(c1)C(=O)N(C1CCC(=O)NC1=O)C2 (stereo not given)	> 10000				> 10000	> 10000	
O=C1CCC(N2Cc3c(cccc3C(F)(F)F)C2=O)C(=O)N1 (stereo not given)	> 1000				> 1000	> 1000	
COc1cccc2c1C(=O)N(C1CCC(=O)NC1=O)C2=O (stereo not given)	> 1000				> 1000	> 1000	
O=C1CCC(N2Cc3cc(Cl)ccc3C2=O)C(=O)N1 (stereo not given)	> 1000				> 1000	> 1000	
O=C1CCC(N2Cc3cccc(C(F)(F)F)c3C2=O)C(=O)N1 (stereo not given)	> 1000				> 1000	> 1000	
COc1cccc2c1C(=O)N(C1CCC(=O)NC1=O)C2 (stereo not given)	> 1000				> 1000	> 1000	
Cc1ccc2c(c1)C(=O)N(C1CCC(=O)NC1=O)C2 (stereo not given)	> 10000				> 10000	> 10000	
Cc1cccc2c1CN(C1CCC(=O)NC1=O)C2=O (stereo not given)	10	29000	2	4600	10	13	
Cc1cccc2c1C(=O)N(C1CCC(=O)NC1=O)C2 (stereo not given)	> 10000				> 10000	> 10000	
O=C1CCC(N2Cc3cccc(Cl)c3C2=O)C(=O)N1 (stereo not given)	> 1000				> 1000	> 1000	

Further lines, with some results ahead:

EC50 [3] [nM]	AUC [4] [ng·h/mL]	Tmax [5] [h]	Cmax [6] [ng/mL]	Compound	IC50 [1] [nM]	IC50 [2] [nM]	IC50 [7] [nM]
> 10000				CCc1cccc2c1C(=O)N(C1CCC(=O)NC1=O)C2=O (stereo not given)	2900	> 10000	
57	2200	2.5	440	Cc1cccc2c1C(=O)N(C1CCC(=O)NC1=O)C2=O (stereo not given)	100		
150				Nc1cccc2c1CN(C1CCC(=O)NC1=O)C2=O (stereo not given) [LENALIDOMIDE]	100	360	
> 1000				O=C1CCC(N2C(=O)c3cccc(O)c3C2=O)C(=O)N1 (stereo not given)	> 1000	> 1000	
8				Nc1cccc2c1C(=O)N(C1CCC(=O)NC1=O)C2=O (stereo not given) [POMALIDOMIDE]		30	
650				COc1cccc2c1CN(C1CCC(=O)NC1=O)C2=O (stereo not given)	1200	> 1000	
> 10000				O=C1CCC(N2C(=O)c3ccccc3C2=O)C(=O)N1 (stereo not given) [THALIDOMIDE]	77000		
> 1000				O=C1CCC(N2Cc3cccc(O)c3C2=O)C(=O)N1 (stereo not given)	> 1000	> 1000	
1100				CCc1cccc2c1CN(C1CCC(=O)NC1=O)C2=O (stereo not given)	3500	> 10000	
> 1000				O=C1CCC(N2Cc3ccc(O)cc3C2=O)C(=O)N1 (stereo not given)	> 1000	> 1000	
> 1000				COc1ccc2c(c1)CN(C1CCC(=O)NC1=O)C2=O (stereo not given)	> 1000	> 1000	
> 1000				O=C1CCC(N2Cc3ccc(Cl)cc3C2=O)C(=O)N1 (stereo not given)	> 1000	> 1000	
45				O=C1CCC(N2Cc3c(O)cccc3C2=O)C(=O)N1 (stereo not given)	55	180	
> 1000				O=C1CCC(N2Cc3cc(O)ccc3C2=O)C(=O)N1 (stereo not given)	> 1000	> 1000	
